Measurements: ChEMBL document CHEMBL3797089, “Morusin Induces TRAIL Sensitization by Regulating EGFR and DR5 in Human Glioblastoma Cells” (J Nat Prod, 2016)
The source made the active and inactive calls. The rule behind the calls is not given here.

Legend:
[1] = biological target: Epidermal growth factor receptor (Homo sapiens) (UniProt P00533); test: Inhibition of EGFR phosphorylation in human U373MG cells measured up to 25 uM after 24 hrs by Western blot analysis; format: cell-based; conditions: U-373MG ATCC
In short: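 U87MG and U373MG exposed to a range of morusin concentrations for 24 h. Whole-cell lysates immunoblotted for phosphorylated EGFR, with β-actin as internal control.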

U-251 [2] = test: Induction of DR5 expression in human U251MG cells after 24 hrs by Western blot analysis; format: functional, cell-based
In short: (§1)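 Cells exposed to a range of morusin concentrations for 24 h. Cell extracts immunoblotted for DR4, DR5, DcR1 and DcR2, with β-actin as internal control and HRP-conjugated secondary antibodies (1:5000).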

[3] = Reduction of survivin mRNA expression in human U87MG cells at 25 uM by RT-qPCR analysis; format: functional, cell-based; conditions: U-87MG ATCC, TDE = time-dependent effect
In short: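 U87MG cells were exposed to 25 μM morusin over a time course. Total RNA (1 μg) was reverse transcribed, and XIAP and survivin transcripts were measured by RT-qPCR against GAPDH. Results are mean ± SD from at least three independent experiments.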

[4] = Reduction of EGFR expression in human U87MG cells at 25 uM after 24 hrs by Western blot analysis; format: functional, cell-based; conditions: U-87MG ATCC
In short: (§2)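 LN18, U87MG, T98G, U251MG and U373MG glioblastoma cells were exposed to morusin for 24 h. Cells were maintained in DMEM, MEM or RPMI with 10% FBS at 37 °C and 5% CO2. Whole-cell lysates were Western blotted for receptor proteins, with β-actin as internal control.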

U-87 MG [5] = test: Induction of apoptosis in human U87MG cells assessed as apoptic cells at 20 uM after 24 hrs by V-FITC/propidium iodide staining based flow cytometric analysis in presence of TRAIL; format: functional, cell-based; conditions: U-87MG ATCC
In short: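 (2–3) × 10^5 cells/well given TRAIL 50 ng/mL with morusin 20 μM for 24 h. Annexin V-FITC/PI double staining, flow cytometry; annexin V-positive cells counted as apoptotic. Mean ± SD, t-test against mock.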

[6] = Reduction of EGFR expression in human U373MG cells at 25 uM after 24 hrs by Western blot analysis; format: functional, cell-based; conditions: U-373MG ATCC; in short: as §2
U-87 MG [7] = test: Induction of apoptosis in human U87MG cells assessed as increase in cleaved caspase 9 levels at 2.5 uM after 24 hrs by Western blot analysis in presence of TRAIL; format: functional, cell-based; conditions: U-87MG ATCC
In short: (§3)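 U87MG and T98G given TRAIL 25 ng/mL plus morusin 2.5 μM together for 24 h; single-agent arms used TRAIL 50 ng/mL or morusin 5 μM. Lysates immunoblotted for cleaved caspase 3, 8, 9 and cleaved PARP, with β-actin as internal control.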

U-87 MG [8] = test: Induction of apoptosis in human U87MG cells assessed as increase in cleaved PARP levels at 2.5 uM after 24 hrs by Western blot analysis in presence of TRAIL; format: functional, cell-based; conditions: U-87MG ATCC; in short: as §3
[9] = Cytotoxicity against human U373MG cells assessed as reduction in cell viability after 24 hrs by MTT assay; format: functional, cell-based, U-373MG ATCC; conditions: U373 MG
In short: (§4)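 Seeded 3–5 × 10^3 cells/well, treated the next day with a range of morusin (DMSO stock) for 24 h, 37 °C, 5% CO2. Then fresh medium with 1 mg/mL MTT for 2 h at 37 °C, lysis buffer overnight at 37 °C, OD 570 nm. Mean ± SD from at least three independent experiments in triplicate.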

U-87 MG [10] = test: Effect on DcR1 expression in human U87MG cells upto 25 uM after 24 hrs by Western blot analysis; format: functional, cell-based; conditions: U-87MG ATCC; in short: as §1
[11] = Reduction of EGFR expression in human U251MG cells at 25 uM after 24 hrs by Western blot analysis; format: functional, cell-based; conditions: U-251; in short: as §2
U-87 MG [12] = test: Effect on DR4 expression in human U87MG cells upto 25 uM after 24 hrs by Western blot analysis; format: functional, cell-based; conditions: U-87MG ATCC; in short: as §1
[13] = Reduction of survivin expression in human U373MG cells at 25 uM by Western blot analysis; format: functional, cell-based; conditions: U-373MG ATCC, TDE = time-dependent effect
In short: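 Time course: U87MG and U373MG cells were exposed to 25 μM morusin for the indicated times. Whole-cell extracts were Western blotted, with β-actin as internal control.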

U373 MG = test: Effect on DcR2 expression in human U373MG cells upto 25 uM after 24 hrs by Western blot analysis; format: functional, cell-based; conditions: U-373MG ATCC; in short: as §1
[14] = Reduction of PDGFR expression in human U251MG cells at 25 uM after 24 hrs by Western blot analysis; format: functional, cell-based; conditions: U-251; in short: as §2
T98G [15] = test: Induction of apoptosis in human T98G cells assessed as increase in cleaved caspase 9 levels at 2.5 uM after 24 hrs by Western blot analysis in presence of TRAIL; format: functional, cell-based; in short: as §3
T98G [16] = test: Reduction of PDGFR expression in human T98G cells at 25 uM after 24 hrs by Western blot analysis; format: functional, cell-based; in short: as §2
[17] = Cytotoxicity against human U373MG cells assessed as reduction in cell viability measured up to 20 uM after 24 hrs by MTT assay in presence of TRAIL; format: functional, U-373MG ATCC
In short: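 MTT viability. 3–5 × 10^3 cells/well, treated the next day with TRAIL 100 ng/mL plus increasing morusin concentrations for 24 h. 1 mg/mL MTT for 2 h at 37 °C, lysis overnight, OD 570 nm. Living-cell fractions were used for combination index analysis. Mean ± SD, at least three independent experiments.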

LN-18 = test: Effect on DR4 expression in human LN18 cells upto 25 uM after 24 hrs by Western blot analysis; format: functional, cell-based; in short: as §1
[18] = Reduction of XIAP expression in human U87MG cells after 24 hrs by Western blot analysis; format: functional, cell-based; conditions: U-87MG ATCC
In short: (§5)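 U87MG (MEM) and U373MG (RPMI) cells were given graded morusin concentrations for 24 h. Whole-cell extracts were immunoblotted for anti-apoptotic proteins, with β-actin as loading control.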

U-87 MG [19] = test: Induction of DR4 expression in human U87MG cells at 25 uM after 24 hrs by FITC-conjugated flow cytometric analysis; format: functional, cell-based; conditions: U-87MG ATCC
In short: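 Cells given 25 μM morusin for 24 h, then stained on ice for 30 min with 0.5 μg/mL FITC-conjugated anti-DR4, anti-DR5 or isotype IgG in FACS buffer. Surface expression read by flow cytometry.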

U-251 [20] = test: Effect on DcR1 expression in human U251MG cells upto 25 uM after 24 hrs by Western blot analysis; format: functional, cell-based; in short: as §1
[21] = Reduction of survivin expression in human U87MG cells after 24 hrs by Western blot analysis; format: functional, cell-based; conditions: U-87MG ATCC; in short: as §5
[22] = biological target: Signal transducer and activator of transcription 3 (Homo sapiens) (UniProt P40763); test: Inhibition of STAT3 phosphorylation in human U373MG cells measured up to 25 uM after 24 hrs by Western blot analysis; format: cell-based; conditions: U-373MG ATCC
In short: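 Cells grown in MEM (U87MG) or RPMI (U373MG) with 10% FBS, 5% CO2, 37 °C. Treated for 24 h with the indicated concentrations of morusin (DMSO stock). Whole-cell lysates immunoblotted for phosphorylated and total proteins, with β-actin as internal control.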

[23] = Cytotoxicity against human U87MG cells assessed as reduction in cell viability after 24 hrs by MTT assay; format: functional, cell-based, U-87MG ATCC; conditions: U-87 MG; in short: as §4

Sequence of Epidermal growth factor receptor (Homo sapiens) (P00533 whole entry): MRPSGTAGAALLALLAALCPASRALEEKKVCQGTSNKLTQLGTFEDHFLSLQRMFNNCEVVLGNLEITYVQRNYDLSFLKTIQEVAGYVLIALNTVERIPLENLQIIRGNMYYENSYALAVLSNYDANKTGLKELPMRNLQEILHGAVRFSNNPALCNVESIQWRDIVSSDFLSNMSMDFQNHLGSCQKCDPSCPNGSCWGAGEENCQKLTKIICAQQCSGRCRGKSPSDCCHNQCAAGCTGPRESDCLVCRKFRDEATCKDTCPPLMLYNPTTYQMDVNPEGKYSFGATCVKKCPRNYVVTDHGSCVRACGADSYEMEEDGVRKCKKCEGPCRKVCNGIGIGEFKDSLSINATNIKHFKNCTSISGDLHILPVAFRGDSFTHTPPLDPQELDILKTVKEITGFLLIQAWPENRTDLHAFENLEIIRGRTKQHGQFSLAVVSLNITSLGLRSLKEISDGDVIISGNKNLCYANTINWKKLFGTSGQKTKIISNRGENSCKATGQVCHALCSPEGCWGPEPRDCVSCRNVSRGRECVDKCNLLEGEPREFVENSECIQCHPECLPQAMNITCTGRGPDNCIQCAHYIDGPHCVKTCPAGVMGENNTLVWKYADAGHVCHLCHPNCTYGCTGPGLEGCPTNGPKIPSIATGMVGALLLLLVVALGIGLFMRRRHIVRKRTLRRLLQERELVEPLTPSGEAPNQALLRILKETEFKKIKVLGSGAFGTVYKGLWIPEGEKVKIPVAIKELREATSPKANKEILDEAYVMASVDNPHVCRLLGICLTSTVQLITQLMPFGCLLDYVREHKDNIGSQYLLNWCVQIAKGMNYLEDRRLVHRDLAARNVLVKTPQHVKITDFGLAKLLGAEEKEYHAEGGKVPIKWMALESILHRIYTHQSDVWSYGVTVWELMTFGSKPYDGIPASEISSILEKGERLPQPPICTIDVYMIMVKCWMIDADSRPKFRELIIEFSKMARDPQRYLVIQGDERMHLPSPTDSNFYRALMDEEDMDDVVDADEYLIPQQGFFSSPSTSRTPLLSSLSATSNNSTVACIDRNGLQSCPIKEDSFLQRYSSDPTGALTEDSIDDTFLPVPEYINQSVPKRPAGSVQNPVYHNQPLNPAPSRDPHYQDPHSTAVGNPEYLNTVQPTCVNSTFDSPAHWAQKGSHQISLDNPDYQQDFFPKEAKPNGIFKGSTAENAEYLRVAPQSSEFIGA
Sequence of Signal transducer and activator of transcription 3 (Homo sapiens) (P40763 whole entry): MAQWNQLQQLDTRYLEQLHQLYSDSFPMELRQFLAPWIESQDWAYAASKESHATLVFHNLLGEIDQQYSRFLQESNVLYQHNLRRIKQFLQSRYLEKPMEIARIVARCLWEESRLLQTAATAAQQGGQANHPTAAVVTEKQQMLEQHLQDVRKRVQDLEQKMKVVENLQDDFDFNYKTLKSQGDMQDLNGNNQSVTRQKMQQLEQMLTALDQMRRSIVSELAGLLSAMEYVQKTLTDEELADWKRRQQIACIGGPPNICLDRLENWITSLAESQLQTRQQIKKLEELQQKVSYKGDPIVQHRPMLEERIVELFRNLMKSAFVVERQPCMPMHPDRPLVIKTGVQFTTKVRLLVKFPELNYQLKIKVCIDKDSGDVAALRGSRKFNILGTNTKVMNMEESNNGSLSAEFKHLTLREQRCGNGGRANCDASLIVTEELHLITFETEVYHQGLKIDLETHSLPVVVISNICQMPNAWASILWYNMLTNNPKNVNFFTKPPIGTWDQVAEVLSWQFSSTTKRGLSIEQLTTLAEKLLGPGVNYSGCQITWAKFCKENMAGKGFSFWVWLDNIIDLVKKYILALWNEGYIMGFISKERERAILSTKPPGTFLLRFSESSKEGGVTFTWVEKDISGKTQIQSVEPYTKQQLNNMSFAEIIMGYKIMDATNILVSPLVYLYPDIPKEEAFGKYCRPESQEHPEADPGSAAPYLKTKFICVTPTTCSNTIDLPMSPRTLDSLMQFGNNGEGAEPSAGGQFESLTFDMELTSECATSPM

## CC(C)=CCc1c(-c2ccc(O)cc2O)oc2c3c(cc(O)c2c1=O)OC(C)(C)C=C3 [MORUSIN]
[1]
  inhibition: Active
U-251 [2]
  Activity: Dose-dependent effect
[3]
  Activity: tde
[4]
  Activity: Active
U-87 MG [5]
  Activity: Active
[6]
  Activity: Active
U-87 MG [7]
  Activity: Active
U-87 MG [8]
  Activity: Active
[9]
  IC50: 24 µM
U-87 MG [10]
  Activity: inactive
[11]
  Activity: Active
U-87 MG [12]
  Activity: inactive
[13]
  inhibition: tde
U373 MG
  Activity: inactive
[14]
  Activity: Active
T98G [15]
  Activity: Active
T98G [16]
  Activity: Active
[17]
  CI: <0.8
LN-18
  Activity: inactive
[18]
  inhibition: Dose-dependent effect
U-87 MG [19]
  Activity: inactive
U-251 [20]
  Activity: inactive
[21]
  inhibition: Dose-dependent effect
[22]
  inhibition: Active
[23]
  IC50: 24 µM
